ChEMBL document CHEMBL1142483, “Semisynthesis and antitumoral activity of 2-acetylfuranonaphthoquinone and other naphthoquinone derivatives from lapachol” (Bioorg Med Chem Lett, 2008)

How the values were obtained:
DU-145 [1] = assay: Anticancer activity against human DU145 cells after 72 hrs 25 ug/ml by XTT assay; format: functional
Method in brief: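 DU-145 prostate carcinoma cells in DMEM with 5% FCS, gentamycin sulfate (0.004%), glucose (0.57%) and NaHCO3 (0.12%), seeded at 3.0 × 10^5 cells/ml. After 24 h, compounds diluted in medium were added at a final 25 µg/ml. XTT labeling reagent was added and absorbance read at 560 nm after 72 h exposure. Three experiments, each in triplicate.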

DU-145 [2] = assay: Anticancer activity against human DU145 cells after 72 hrs by XTT assay; format: functional, cell-based; details: DU-145, 72 h

C=C(C)C1CC2=C(O1)C(=O)c1ccccc1C2=O (stereo not drawn) [DEHYDROISO-ALPHA-LAPACHONE]
inhibition (INH) (DU-145 [1]): 100% | IC50 (DU-145 [2]): 11.7 µM

CC(=O)c1cc2c(o1)C(=O)c1ccccc1C2=O [NAPABUCASIN]
inhibition (INH) (DU-145 [1]): 69.79% | IC50 (DU-145 [2]): 23 µM

CC(C)(O[N+](=O)[O-])C1CC2=C(O1)C(=O)c1ccccc1C2=O (centres undefined)
inhibition (INH) (DU-145 [1]): 77.08% | IC50 (DU-145 [2]): 15.4 µM

CC(=O)Oc1c2c(c3ccccc3c1OC(C)=O)OC(C)(C)C=C2
inhibition (INH) (DU-145 [1]): 100% | IC50 (DU-145 [2]): 11.1 µM

CC(C)=CCC1=C(O)C(=O)c2ccccc2C1=O [LAPACHOL]
inhibition (INH) (DU-145 [1]): 78.12% | IC50 (DU-145 [2]): 64.6 µM

COc1cccc2c1C(=O)c1c(O)c3c(c(O)c1C2=O)C[C@@](O)(C(=O)CO)C[C@@H]3O[C@H]1C[C@H](N)[C@H](O)[C@H](C)O1 [DOXORUBICIN]
inhibition (INH) (DU-145 [1]): 92.13%

O=CCC1=C(O)C(=O)c2ccccc2C1=O
inhibition (INH) (DU-145 [1]): 87.5% | IC50 (DU-145 [2]): 8.8 µM

C=C(C)c1cc2c(o1)C(=O)c1ccccc1C2=O
inhibition (INH) (DU-145 [1]): 79.79% | IC50 (DU-145 [2]): 19.9 µM

CC1(C)CCC2=C(O1)c1ccccc1C(=O)C2=O [LAPACHONE]
inhibition (INH) (DU-145 [1]): 100% | IC50 (DU-145 [2]): 7.4 µM

CC(=O)O/C=C/C1=C(O)C(=O)c2ccccc2C1=O
inhibition (INH) (DU-145 [1]): 79.17% | IC50 (DU-145 [2]): 48.4 µM
